# SENP1 FRET inh: human SENP1 catalytic domain inhibitors, primary screen, biochemical, FRET, uHTS. 360,000 tested, 0.21% active. AID 624204, 2012. Sentrin-specific protease 1 (Homo sapiens), Q9P0U3. recombinant SENP1 catalytic domain, CyPet-SUMO1-YPet FRET cleavage. inhibition, % at 10 µM;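 active = inhibition at least 30% at 10 µM, raw YFP signal under a set limit, fluorescence ratio 0.5 to 1.5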;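 note: 0% = enzyme with DMSO and 100% = no enzyme wells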
# Target sequence (Q9P0U3 419-644 limits assumed): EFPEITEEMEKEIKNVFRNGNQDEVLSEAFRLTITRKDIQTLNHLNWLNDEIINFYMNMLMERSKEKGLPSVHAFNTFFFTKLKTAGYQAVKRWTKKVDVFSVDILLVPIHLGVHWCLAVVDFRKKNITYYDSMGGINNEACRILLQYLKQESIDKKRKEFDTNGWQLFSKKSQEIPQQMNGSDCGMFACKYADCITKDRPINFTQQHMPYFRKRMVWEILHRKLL
#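 system = hSENP1 catalytic domain, recombinant | reagent = SFCypet-SUMO1-SFYpet substrate at 25 nM | doses = one dose per compound, 10 µM, 0.5% DMSO | incubation = enzyme reaction for 50 min at room temperature, dark | measured by = FRET, CFP and YFP emission | controls = no-enzyme low, enzyme-DMSO high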
# SENP7 inh: SENP7 protease inhibitors, primary screen, biochemical, luminescence, uHTS; recombinant SENP7, Z-RLRGG-aminoluciferin luminescence, 40 min; Sentrin-specific protease 7 (Homo sapiens), Q9BQF6; 330,000 tested, 1.5% active; inhibition, % at 5 µM;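 active = inhibition above about 50% at the single test dose, limit read from the data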;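 note: plate controls were DMSO with enzyme for no effect and no enzyme buffer wells for full effect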
# SENP6 block: SENP6 protease inhibitors, primary screen, biochemical, luminescence, uHTS; Recombinant SENP6 catalytic domain, aminoluciferin luminescence; 330,000 tested, 1.8% active; inhibition, % at 10 µM;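 active = inhibition above about 50% at the single tested dose, limit read from the data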;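 note: plate controls were DMSO wells with enzyme for no effect and DMSO wells lacking enzyme for full effect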
# SENP8 block-1: SENP8 protease inhibitors, primary screen, biochemical, luminescence; Sentrin-specific protease 8 (Homo sapiens), Q96LD8; purified SENP8, Z-RLRGG-aminoluciferin cleavage; inhibition, % at 10 µM; 330,000 tested, 1.2% active; in the data active = inhibition above about 50%
# Target sequence (Q96LD8 whole entry, looked up): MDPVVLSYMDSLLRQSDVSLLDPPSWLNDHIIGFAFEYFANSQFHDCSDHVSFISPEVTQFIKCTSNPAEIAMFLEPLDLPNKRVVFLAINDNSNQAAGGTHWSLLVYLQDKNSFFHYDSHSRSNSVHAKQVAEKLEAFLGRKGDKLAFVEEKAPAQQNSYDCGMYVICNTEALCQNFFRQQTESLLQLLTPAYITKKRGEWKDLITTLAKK
# SENP8 block-2: human SENP8 protease inhibitors, primary screen, biochemical, fluorescence, Nedd8 protein substrate, uHTS | recombinant SENP8 | 360,000 tested, 0.64% active | Sentrin-specific protease 8 (Homo sapiens), Q96LD8 | inhibition, % at 20 µM; in the data active = inhibition mostly above about 40%, no sharp cut-off; inactive = mostly below about 27%
# SENP8 conf: SENP8 protease inhibitors, retest, confirmation, biochemical, luminescence, single concentration; shares compounds with SENP7 inh; AID 488912, 2010; 6,200 tested, 40% active; Recombinant SENP8, Z-RLRGG-aminoluciferin luminescence, 60 min; inhibition, % at 12.5 µM;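 active = mean inhibition across replicates above about 50%, limit read from the data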
# SENP6 confirm: SENP6 protease inhibitors, confirmation, biochemical, luminescence, single concentration | shares compounds with SENP7 inh | recombinant SENP6, Z-RLRGG-aminoluciferin luminescence | inhibition, % at 12.5 µM | 6,200 tested, 58% active
# SENP7 confirm: SENP7 protease inhibitors, retest, confirmation, biochemical, luminescence, single concentration; shares compounds with SENP7 inh; recombinant SENP7, Z-RLRGG-aminoluciferin luminescence, 40 min; inhibition, % at 12.5 µM; 6,200 tested, 69% active; AID 488917, 2010
# Casp3 select: caspase-3 protease inhibitors, confirmation, selectivity assay for SENP inhibitor project, biochemical, single concentration; shares compounds with SENP7 inh; purified caspase-3, Z-DEVD-aminoluciferin luminescence, 60 min; inhibition, % at 12.5 µM; 6,200 tested, 60% active; AID 488918, 2010;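 active = mean inhibition above about 50%, limit read from the data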;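 note: plate controls were enzyme with DMSO for no effect and wells without caspase-3 for full effect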
# SENP luc ctr: interferes with luciferase luminescence in SENP counter-screen | shares compounds with SENP7 inh | Pre-incubated SENP8/Z-RLRGG-aminoluciferin, luciferase luminescence interference | inhibition, % at 12.5 µM | 6,200 tested, 39% active | AID 488919;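 active = mean inhibition above about 50% when retested at one dose, limit read from the data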;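 note: plate controls were DMSO wells with completed reaction for no effect and substrate without enzyme for full effect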
# * marks the source's active call; other numbers are inactive results; nt = no result given. In the library only some 2.5% were active in any assay of this set; here they are far more common.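 Rule for the calls, unless noted: active = mean inhibition above about 50% in the one-dose retest (limit read from the data); inactive = the rest.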
SMILES,SENP1 FRET inh,SENP7 inh,SENP6 block,SENP8 block-1,SENP8 block-2,SENP8 conf,SENP6 confirm,SENP7 confirm,Casp3 select,SENP luc ctr
N/C(=N\OC(=O)c1ccccc1Cl)c1ccncc1,0,49,15,37,14,nt,nt,nt,nt,nt
O=C(O)/C=C/c1cccc(NC(=O)c2ccc(Cl)cc2)c1,2,59*,74*,61*,15,66*,63*,88*,84*,71*
O=C(O)c1ccc(COc2cccc(CO)c2)cc1,2,86*,74*,64*,16,1,70*,93*,93*,74*
OC(c1ccccc1)(c1nc(-c2ccc(Cl)cc2)cs1)C(F)(F)F (stereo not given),1,nt,nt,nt,8,nt,nt,nt,nt,nt
O=c1[nH]c(N/N=C/c2ccccc2)nc2ccccc12,-29,8,29,-7,-313,nt,nt,nt,nt,nt
Cc1ccc(-c2nc(C)c(C(=O)O)s2)cc1,2,98*,95*,93*,-25,99*,100*,103*,92*,98*
O=C(CNc1ccc2ccccc2c1)N/N=C/c1ccc([N+](=O)[O-])o1,-19,12,54*,7,-173,-14,16,-2,-6,-9
COc1ccc(C(=O)N2[C@@H](C(C)C)COc3cc(Br)ccc3S2(=O)=O)cc1,2,nt,nt,nt,11,nt,nt,nt,nt,nt
COc1ccc(OCC(=O)N/N=C2\CCCCc3ccccc32)cc1,2,-11,-17,-7,3,nt,nt,nt,nt,nt
Oc1ccc2ccccc2c1N=Nc1ccc(F)cc1,6,7,6,-7,36,nt,nt,nt,nt,nt
N/C(=N\OC(=O)/C=C/c1ccc(Br)cc1)c1ccccn1,2,53*,57*,0,10,13,11,33,45,22
Cc1ccc(C)c(-c2nc3ccc(N)cc3[nH]2)c1,-19,1,11,-6,-270,nt,nt,nt,nt,nt
CC1N=C(SCC(=O)c2ccc(F)cc2)N2C(C)N=C(SCC(=O)c3ccc(F)cc3)N12 (stereo not given),18,nt,nt,nt,-82,nt,nt,nt,nt,nt
O=C(Nc1ccc(NC(=O)c2ccc(Cl)cc2Cl)cc1)c1ccc2c(c1)OCO2,-1,-7,-11,-1,-64,nt,nt,nt,nt,nt
CCCCC1Cc2[nH]c(=S)[nH]c(=O)c2C(c2ccc(Cl)cc2)O1 (stereo not given),-1,nt,nt,nt,3,nt,nt,nt,nt,nt
O=C(NNS(=O)(=O)c1ccccc1)c1ccc([N+](=O)[O-])cc1,2,68*,-3,-10,14,8,9,11,4,-3
[O-][n+]1c(/C=C/c2ccccc2)ccc2ccccc21,0,68*,77*,11,-36,92*,92*,100*,91*,89*
COc1ccc(OC)c(N/C=C/C(=O)c2ccccc2)c1,-28,101*,93*,95*,12,100*,101*,104*,99*,95*
CC(=O)Nc1nc2cc3c(cc2s1)OCCO3,-3,79*,77*,61*,4,78*,76*,94*,89*,74*
CC(=O)Nc1ccc(S(=O)(=O)NCC(=O)OCC(=O)N2CCCc3ccccc32)cc1,1,-7,-4,-4,19,nt,nt,nt,nt,nt
